TAAR1 agonist: agonists of human TAAR1; actives 0.99% (n = 360,000); Q96RJ0; CHO RD-HGA16 TAAR1, Fluo-8 calcium fluorescence; vehicle wells 0%, saturating PEA agonist 100%; activation, % at 3 µM;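 active means activation above the mean activation of all test compounds in the run plus 3 SD, cut at about 38% in these data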
Target sequence (Q96RJ0 whole entry, looked up): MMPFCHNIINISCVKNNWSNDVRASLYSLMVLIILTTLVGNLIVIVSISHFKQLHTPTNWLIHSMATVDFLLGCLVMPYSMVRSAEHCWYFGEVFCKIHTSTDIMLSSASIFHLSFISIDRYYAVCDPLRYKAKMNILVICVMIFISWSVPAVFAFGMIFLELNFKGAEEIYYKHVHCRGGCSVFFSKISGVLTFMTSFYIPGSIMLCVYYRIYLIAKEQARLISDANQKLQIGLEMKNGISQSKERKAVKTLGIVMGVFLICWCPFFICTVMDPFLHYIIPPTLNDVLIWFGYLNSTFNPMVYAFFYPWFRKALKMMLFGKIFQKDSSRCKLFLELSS
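System: CHO-derived RD-HGA16 cells with stable Gα16 and human TAAR1 / Times: 17-24 h plating, Fluo-8 75 min 37 °C, 30 min RT / Technique: calcium-sensitive Fluo-8 signal, excitation 470-495, emission 515-575 nm / Measure: % activation relative to PEA EC100 response / Benchmarks: DMSO and PEA EC100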
GalR3 antagonist: human GalR3 antagonism. O60755. inhibition, % at 3 µM. HEK293 GalR3-CNG cAMP membrane potential fluorescence; galR3 body fused to GalR1 C-terminus. actives 0.44% (n = 360,000);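 active means inhibition above the screen-wide average plus 3 SD, cut at about 13% in these data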;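 further: forskolin and galanin both at EC90 stimulate the cells; cAMP rise reported by CNG channel membrane potential dye signal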
Target sequence (O60755 1-299 limits assumed): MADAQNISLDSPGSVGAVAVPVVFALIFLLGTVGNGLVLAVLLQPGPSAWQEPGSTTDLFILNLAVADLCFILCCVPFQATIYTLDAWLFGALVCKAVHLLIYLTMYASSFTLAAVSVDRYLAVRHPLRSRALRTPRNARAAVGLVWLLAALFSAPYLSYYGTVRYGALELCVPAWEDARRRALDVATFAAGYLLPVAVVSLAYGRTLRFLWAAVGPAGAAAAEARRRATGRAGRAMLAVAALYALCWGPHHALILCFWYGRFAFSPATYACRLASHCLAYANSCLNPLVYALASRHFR
OX1R antag-1: blocks the human orexin 1 receptor. OX1R-expressing cells, FRET antagonist read-out. inhibition, % at 6.6 µM. actives 1.8% (n = 330,000). AID 485270; in the data active means inhibition mostly above about 38%, no sharp cut-off; inactive means mostly below about 40%
OX1R antag-2: antagonists of human orexin 1 receptor | O43613 | CHO/OX1R cells, Fluo-8 calcium fluorescence, orexin A | inhibition, % at 5 µM | actives 0.43% (n = 330,000) | AID 434989;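 active means inhibition above its plate's threshold, mean inhibition of all tested compounds on the plate plus 3 SD, cut at about 37% in these data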
CHO parental Ca: counter-screen for OX1R antagonists: effect in parental CHO cells. parental CHO-K1, ATP-induced calcium, Fluo-8 fluorescence. inhibition, % at 5.6 µM. actives 0.63% (n = 330,000). AID 463079;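 active means inhibition above that plate's mean sample inhibition plus 3 SD, cut at about 26% in these data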
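Test system: untransfected parental CHO cell line; also added: ATP stimulus; dosing: 5.6 µM, single dose; signal: calcium-sensitive Fluo-8 fluorescence; measure: percent inhibition of ATP-evoked calcium rise, normalized to controls; benchmarks: low control ATP plus DMSO, high control DMSO only; replication: one well per compound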
TAAR1 antag: antagonists of human TAAR1. inhibition, % at 3 µM. CHO RD-HGA16 TAAR1, Fluo-8 calcium fluorescence, antagonist. actives 1.5% (n = 360,000);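 active means inhibition above a per-plate cutoff, the mean inhibition of test compounds on that plate plus 3 SD, cut at about 49% in these data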
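System: CHO RD-HGA16 cells bearing hTAAR1. Reagent: EC80 β-phenethylamine stimulus. Schedule: seeding 17-24 h prior, 75-min 37 °C, 30-min RT dye loading. Signal: Fluo-8 intracellular calcium dye fluorescence, real-time kinetic reads. Read-out: % inhibition from peak post-agonist over basal fluorescence ratio. Benchmarks: vehicle wells and EC80 agonist wells. Replicates: n of 1.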
Large screens that a line does not name were inactive. Only some compounds are listed: those with a hit (about 4.2% of all), similar ones and a draw of the others.

N=c1c(C(=O)NCC2CCCO2)cc2c(=O)n3ccccc3nc2n1Cc1ccccc1Cl (stereo unspecified)	none
CC(=O)Nc1cccc(OCCCOc2ccc([N+](=O)[O-])cc2)c1	none
Cc1cccc(NS(=O)(=O)c2ccc(C(=O)N3CCCC3)cc2)c1C	none
OCc1ccc2c(c1)c(-c1ccc3c(c1)OCCO3)c(-c1ccccc1)n2-c1ccccc1	TAAR1 antag 62
Cc1ccc(OCC(=O)Nc2cccc(S(=O)(=O)N3CCCC3)c2)cc1C	none (no result: OX1R antag-1, OX1R antag-2, CHO parental Ca)
CC1=CC(C)(C)NC(=S)N1c1cc(C)cc(C)c1	none
COC(=O)c1ccc(NC(=S)NC(=O)c2cc(-c3ccccc3)nc3ccccc23)cc1	none
C/C(Cn1nnc([N+](=O)[O-])n1)=N\NC(=O)c1ccccc1	OX1R antag-1 31.9
O=C(c1ccc2c(=O)n(CC3CCCO3)c(=S)[nH]c2c1)N1CCN(c2ccccc2)CC1 (stereo unspecified)	none
COc1ccc(C(CNC(=O)c2cccc(NS(=O)(=O)c3ccccc3)c2)N(C)C)cc1 (stereo unspecified)	none
Cc1ccc(Nc2nc(NCCO)nc3c2cnn3C)cc1Cl	TAAR1 agonist 38
Cc1ccc(-c2csc3ncnc(N4CCN(C(=O)c5ccccc5)CC4)c23)cc1	TAAR1 antag 50
O=C(CN1c2cccc3cccc(c23)S1(=O)=O)Nc1ccccc1F	none
Clc1ccsc1-c1csc(-c2cccnc2)n1	OX1R antag-1 71.3
COc1ccc(/C=C(/C(=O)c2cccs2)N2C=CC=CC2=C(C#N)C#N)cc1	TAAR1 antag 56.0 (no result: OX1R antag-1, OX1R antag-2, CHO parental Ca)
CCN(CC)c1ccc2cc(-c3nc4ccccc4[nH]3)c(=O)oc2c1	OX1R antag-1 81.2, OX1R antag-2 112.8, CHO parental Ca 79.7 (no result: TAAR1 agonist, GalR3 antagonist, TAAR1 antag)
COc1ccc2c(c1OC)C(=O)N1c3ccccc3SC21 (stereo unspecified)	none
COc1cc(Br)c(/C=C/c2ccc3cccc(O)c3n2)cc1OC	none
CCOC(=O)N1CCN(C(=O)C2CCN(S(=O)(=O)CC)CC2)CC1	none
O=C(/C=C\c1ccccc1[N+](=O)[O-])Nc1ccccc1	none
O=C(Nc1ccc(Cl)cc1)c1cc2c(cc1O)[nH]c1ccccc12	OX1R antag-1 51.7, OX1R antag-2 55.2, CHO parental Ca 72.3
O=C(CN1C(=O)c2ccccc2C1=O)N1CCCCC1	none
CC(=O)N1CCN(C(=O)c2ccc3c(c2)S(=O)(=O)c2ccccc2C3=O)CC1	OX1R antag-1 69.2
N#CC(C#N)=C1C=CC=CN1/C(=C\c1ccco1)C(=O)c1ccc(Br)cc1	OX1R antag-1 61.4, CHO parental Ca 49.3
Cc1c(NC(=O)CN2C(=O)c3cccc4cccc2c34)c(=O)n(-c2ccccc2)n1C	OX1R antag-1 76
Cc1cc(/C=C2\C(=N)N3N=C(C(C)C)SC3=NC2=O)c(C)n1Cc1ccccc1	OX1R antag-2 102, CHO parental Ca 65
Cc1cc(C)n(Cc2ccc(C(=O)O)o2)n1	none
CC(C)N1CCN(Cc2ccncc2)CC1CCO (stereo unspecified)	none
CC(C)NC(=O)c1cc(-c2cccs2)nc2ccccc12	none
C[n+]1ccccc1/C=C/c1ccc([N+](=O)[O-])cc1	OX1R antag-1 36.2
CCc1cccc(C)c1NC(=O)COC(=O)CNS(=O)(=O)/C=C/c1ccccc1	none
COc1ccc(OC)c2c1C(=O)c1ccccc1C2=O	OX1R antag-1 65.4
Cc1ccc(S(=O)(=O)N2CCCCC2)cc1NC(=O)c1ccccc1Cl	none
CC(C)OC(=O)NS(=O)(=O)c1cccc([N+](=O)[O-])c1	none
O=C1N=C(N2CCCCC2)S/C1=C\c1ccncc1	OX1R antag-1 45.0
CCc1ccc([C@@H]2CC=C(C(=O)O)[C@H](c3ccc(Cl)cc3)N2S(=O)(=O)c2ccc(C)cc2)cc1	TAAR1 antag 51.5
N#Cc1cc2c(=O)n3ccccc3nc2n(CCCN2CCOCC2)c1=O	OX1R antag-1 53.9
COc1ccc(CNC(=O)COC(=O)c2cc(C)nc3ccccc23)cc1	none
Cc1ccnc(Nc2nc(-c3c(C)nc4sccn34)cs2)c1	OX1R antag-1 55
CCCC(=O)Nc1cccc(NC(=O)c2ccc([N+](=O)[O-])cc2Cl)c1	OX1R antag-1 62
Cc1ccc2nc(SCC(=O)NC3CCCc4ccccc43)[nH]c2c1 (stereo unspecified)	OX1R antag-1 73
Cc1cc(NC(=O)c2ccc(-c3ccccc3[N+](=O)[O-])o2)no1	OX1R antag-1 27
Cc1ccc(Cl)cc1N1CCN(CC(=O)Nc2ccc(CN3CCCCC3)cc2)CC1	TAAR1 agonist 52
O=C(CNC(=O)c1ccco1)N=Nc1c(O)[nH]c2ccc(Br)cc12	TAAR1 agonist 38.3, OX1R antag-1 36.4
COc1ccc(C(=O)Nc2cccc(/C=C(\CCC(=O)O)c3nc4ccccc4s3)c2)cc1	TAAR1 antag 51.6
CCCn1c(SCC(=O)N2N=C3/C(=C/c4ccc(OC)cc4)CCCC3C2c2ccc(OC)cc2)n[nH]c1=O (stereo unspecified)	TAAR1 agonist 49, TAAR1 antag 50
COc1ccccc1CC(=O)NCCCc1ccccc1	none
CC12CCC3(CO)COC(c4ccccc4O1)C2C3 (stereo unspecified)	none
O=C(O)c1ccc2c(c1)SC1=NS(=O)(=O)CCN12	none
CCn1c(SCC(=O)NCc2ccc3c(c2)OCO3)nnc1-c1cccs1	none
COc1ccccc1C1(CCNC(C)c2cccs2)CCOC(C(C)C)C1 (stereo unspecified)	none
O=C(NCc1cccnc1)Nc1ccc2c(c1)OCO2	none
Cc1cc(Cl)ccc1NC(=S)NCCC(c1ccccc1)c1ccccc1	OX1R antag-2 45, CHO parental Ca 37
C=CCc1ccc(OCCOc2ccc(/C=N/n3cnnc3)cc2OCC)c(OC)c1	CHO parental Ca 67
O=C(C#Cc1ccccc1)c1cccc([N+](=O)[O-])c1	CHO parental Ca 36
COc1ccc(COc2cc(-c3cccc(OC)c3)nc3ccc(NC(=O)c4ccc(Cl)cc4)cc23)cc1	none
Cn1c(=O)n(C)c2cc(CNC(=O)[C@H]3O[C@@H](n4cnc5c(N)ncnc54)[C@H](O)[C@@H]3O)ccc21	none (no result: OX1R antag-1, OX1R antag-2, CHO parental Ca)
Cn1c2ccccc2c2cc(/C=N/NC(=O)c3cc(O)cc(O)c3)ccc21	OX1R antag-1 73.8
Cc1nc2nc[nH]n2c(=O)c1NS(=O)(=O)c1ccc([N+](=O)[O-])cc1	OX1R antag-1 44.2
CCOc1ccc(C(=O)OCC(=O)NC2CCCCCCC2)cc1	none
CCC(C)Sc1cc(-c2nc3cc(C)ccn3c2NC2CCCCC2)ccc1OC (stereo unspecified)	none

Compound activity from PubChem BioAssay.
